# Assay results reported in ChEMBL document CHEMBL1149424, “Synthesis of functionalized 1,8-naphthyridinones and their evaluation as novel, orally active CB1 receptor inverse agonists” (Bioorg Med Chem Lett, 2006).
# How the values were obtained:
# Cannabinoid receptor 2 = Cannabinoid receptor 2 (Homo sapiens, UniProt P34972); test: Binding affinity at the CB2 receptor
# Cannabinoid receptor 1 = Cannabinoid receptor 1 (Homo sapiens, UniProt P21554); test: Binding affinity at the CB1 receptor
# Mus musculus [1] = test: Reduction in food intake in wild type C57BL/6 mice at 2 hrs after administration of 10 mg/kg, po; format: functional; design: scale not given: the % may be the effect or the level left
# In short: (§1)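 Ad libitum fed 12-week-old male C57BL/6 mice, n = 12 per group, given the compound orally at 1, 3 or 10 mpk in 0.225% methylcellulose/10% Tween 80 about 30 min before the dark phase. Food intake measured at 2 h and overnight. Overnight (18 h) body weight gain recorded and compared with vehicle.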
# Rattus norvegicus [2] = test: Reduction in food intake in SD rat at 18 hrs after administration of 3.0 mg/kg, po; format: functional, Sprague-Dawley; design: scale not given: the % may be the effect or the level left
# In short: (§2)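 Diet-induced obese Sprague–Dawley rats, six per treatment group, dosed orally with the compound in 10% Tween 80 in water 30–60 min before dark onset. Food cups weighed every 5 min in an automated system over the 18 h after dosing. Overnight body weight change also recorded. Suppression is expressed relative to vehicle-treated controls.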
# [3] = Half life in Beagle dog; format: ADME, organism-based, Canis lupus familiaris; conditions: in vivo
# [4] = Oral bioavailability in C57BL/6 mouse; format: ADME, organism-based; conditions: in vivo
# [5] = Oral bioavailability in rhesus macaque; format: ADME, organism-based, Macaca mulatta; conditions: rhesus monkey, in vivo
# [6] = Rat brain to plasma ratio at 0.25 hrs post iv dosing; format: ADME, organism-based; conditions: Sprague-Dawley
# In short: (§3)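 Sprague–Dawley rats were dosed intravenously as part of a pharmacokinetic profile. Brain and plasma concentrations were sampled at 0.25 h and at 4 h post-dose and expressed as a brain-to-plasma ratio.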
# [7] = Plasma clearance in Sprague-Dawley rat; format: ADME, organism-based
# [8] = Plasma clearance in rhesus macaque; format: ADME, organism-based, Macaca mulatta; conditions: rhesus monkey
# Rattus norvegicus [9] = test: Reduction in food intake in SD rat at 18 hrs after administration of 0.3 mg/kg, po; format: functional, Sprague-Dawley; design: scale not given: the % may be the effect or the level left; in short: as §2
# Rattus norvegicus [10] = test: Reduction in food intake in SD rat at 18 hrs after administration of 1.0 mg/kg, po; format: functional, Sprague-Dawley; design: scale not given: the % may be the effect or the level left; in short: as §2
# [11] = Plasma clearance in C57BL/6 mouse; format: ADME, organism-based
# [12] = Half life in C57BL/6 mouse; format: ADME, organism-based; conditions: in vivo
# Mus musculus [13] = test: Reduction in body weight overnight (18 hrs) in wild type C57BL/6 mice at 10 mg/kg; format: functional; design: scale not given: the % may be the effect or the level left; in short: as §1
# [14] = Rat brain to plasma ratio at 4 hrs post iv dosing; format: ADME, organism-based; conditions: Sprague-Dawley; in short: as §3
# [15] = Oral bioavailability in Sprague-Dawley rat; format: ADME, organism-based; conditions: in vivo
# [16] = Plasma clearance in Beagle dog; format: ADME, organism-based, Canis lupus familiaris
# [17] = Oral bioavailability in Beagle dog; format: ADME, organism-based, Canis lupus familiaris; conditions: in vivo
# [18] = Half life in rhesus macaque; format: ADME, organism-based, Macaca mulatta; conditions: rhesus monkey, in vivo
# [19] = Half life in Sprague-Dawley rat; format: ADME, organism-based; conditions: in vivo
# Sequence of Cannabinoid receptor 1 (P21554 whole entry): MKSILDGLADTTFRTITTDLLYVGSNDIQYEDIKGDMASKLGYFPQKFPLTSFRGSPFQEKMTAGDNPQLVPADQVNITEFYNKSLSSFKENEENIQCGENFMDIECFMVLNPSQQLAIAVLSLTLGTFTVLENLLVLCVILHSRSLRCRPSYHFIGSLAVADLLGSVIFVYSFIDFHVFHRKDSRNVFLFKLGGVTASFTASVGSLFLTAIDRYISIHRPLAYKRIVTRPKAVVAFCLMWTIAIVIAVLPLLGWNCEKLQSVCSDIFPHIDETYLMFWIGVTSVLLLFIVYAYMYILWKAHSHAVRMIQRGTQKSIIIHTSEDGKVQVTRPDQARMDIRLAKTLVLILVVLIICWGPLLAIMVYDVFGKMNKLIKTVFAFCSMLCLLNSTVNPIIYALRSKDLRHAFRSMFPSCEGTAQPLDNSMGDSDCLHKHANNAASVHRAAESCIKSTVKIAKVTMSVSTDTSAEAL
# Sequence of Cannabinoid receptor 2 (P34972 whole entry): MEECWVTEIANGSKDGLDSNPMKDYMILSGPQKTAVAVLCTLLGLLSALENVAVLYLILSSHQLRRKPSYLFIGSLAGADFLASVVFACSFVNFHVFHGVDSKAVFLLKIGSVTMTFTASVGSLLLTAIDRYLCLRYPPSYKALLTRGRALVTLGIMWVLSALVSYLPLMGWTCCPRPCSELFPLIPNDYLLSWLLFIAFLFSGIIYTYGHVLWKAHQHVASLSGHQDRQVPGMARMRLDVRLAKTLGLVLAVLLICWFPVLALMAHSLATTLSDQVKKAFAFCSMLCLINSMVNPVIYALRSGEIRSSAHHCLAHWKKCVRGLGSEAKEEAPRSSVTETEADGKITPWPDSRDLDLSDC
Structure (SMILES),IC50 (Cannabinoid receptor 2) [nM],IC50 (Cannabinoid receptor 1) [nM],other results
CC(=O)Nc1c(C(C)=O)c(=O)n(Cc2ccccc2)c2nc(-c3ccc(Cl)cc3Cl)c(-c3ccc(Cl)cc3)cc12,5100,2.3,
CC(=O)Nc1c(C(C)=O)c(=O)n(CC(C)C)c2nc(-c3ccc(Cl)cc3Cl)c(-c3ccc(Cl)cc3)cc12,6200,2.3,
CC(=O)Nc1c(C#N)c(=O)n(C)c2nc(-c3ccc(Cl)cc3Cl)c(-c3ccc(Cl)cc3)cc12,720,35,
CC(=O)Nc1c(C(C)=O)c(=O)[nH]c2nc(-c3ccc(Cl)cc3Cl)c(-c3ccc(Cl)cc3)cc12,1400,77,
CC(=O)Nc1c(C(C)=O)c(=O)n(CCO)c2nc(-c3ccc(Cl)cc3Cl)c(-c3ccc(Cl)cc3)cc12,1500,32,
CC(=O)c1c(NC(=O)CO)c2cc(-c3ccc(Cl)cc3)c(-c3ccc(Cl)cc3Cl)nc2n(C)c1=O,3600,46,
CC(=O)Nc1cc(=O)n(C)c2nc(-c3ccc(Cl)cc3Cl)c(-c3ccc(Cl)cc3)cc12,380,110,
CC(=O)Nc1c(C(C)=O)c(=O)n(C)c2nc(-c3ccc(Cl)cc3Cl)c(-c3ccc(Cl)cc3)cc12 [NAPHTHYRIDINONE],4100,,Activity (Mus musculus [1]): 49%; Activity (Rattus norvegicus [2]): 68%; half-life [3]: > 1440 min; bioavailability [4]: 70%; bioavailability [5]: 96%; Kp at 0.25 h [6]: 0.9; clearance [7]: 12 mL/min/kg; clearance [8]: 1.4 mL/min/kg; Activity (Rattus norvegicus [9]): 22%; Activity (Rattus norvegicus [10]): 39%; clearance [11]: 13.9 mL/min/kg; half-life [12]: > 480 min; Activity (Mus musculus [13]): 88%; Kp at 4 h [14]: 2.7; bioavailability [15]: 93%; clearance [16]: 4.4 mL/min/kg; bioavailability [17]: 100%; half-life [18]: 1320 min; half-life [19]: > 480 min
CC(=O)c1c(C)c2cc(-c3ccc(Cl)cc3)c(-c3ccc(Cl)cc3Cl)nc2n(C)c1=O,1400,55,
CC(=O)c1c(N)c2cc(-c3ccc(Cl)cc3)c(-c3ccc(Cl)cc3Cl)nc2n(C)c1=O,1100,120,

# The next lines start with results.
IC50 (Cannabinoid receptor 2) [nM],IC50 (Cannabinoid receptor 1) [nM],Structure (SMILES),other results
5400,15,CC(=O)Nc1c(C(C)C)c(=O)n(C)c2nc(-c3ccc(Cl)cc3Cl)c(-c3ccc(Cl)cc3)cc12,
1400,5.2,CC(=O)Nc1c(C(C)=O)c(=O)n(CC2CCCO2)c2nc(-c3ccc(Cl)cc3Cl)c(-c3ccc(Cl)cc3)cc12 (centres undefined),
2500,20,CC(=O)Nc1c(N(C)C)c(=O)n(C)c2nc(-c3ccc(Cl)cc3Cl)c(-c3ccc(Cl)cc3)cc12,
1400,96,CC(=O)c1c(N(C)C)c2cc(-c3ccc(Cl)cc3)c(-c3ccc(Cl)cc3Cl)nc2n(C)c1=O,
1800,3.7,COCCn1c(=O)c(C(C)=O)c(NC(C)=O)c2cc(-c3ccc(Cl)cc3)c(-c3ccc(Cl)cc3Cl)nc21,
3200,24,COCC(=O)Nc1c(C(C)=O)c(=O)n(C)c2nc(-c3ccc(Cl)cc3Cl)c(-c3ccc(Cl)cc3)cc12,
1500,26,CC(=O)Nc1c(C)c(=O)n(C)c2nc(-c3ccc(Cl)cc3Cl)c(-c3ccc(Cl)cc3)cc12,
1100,24,COc1c(NC(C)=O)c2cc(-c3ccc(Cl)cc3)c(-c3ccc(Cl)cc3Cl)nc2n(C)c1=O,
